Source: ChEMBL document CHEMBL1165901, “Synthesis and biological evaluation of dialkylaminoalkylamino benzo[c][1,7] and [1,8]phenanthrolines as antiproliferative agents” (Eur J Med Chem, 2010)
Active and inactive are the calls of the source. The calls are words filed in the database; no cut-off is given here.

Tests used:
L1210 = assay: Cytotoxicity against mouse L1210 cells; type: functional, cell-based
How it was run: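 Mouse leukemia L1210 cells grown in RPMI 1640 with 10% FCS, 2 mM glutamine, penicillin/streptomycin and 10 mM HEPES pH 7.4. Exposed 48 h to nine graded drug concentrations in triplicate. Read by microculture tetrazolium assay. IC50 is the concentration that halves absorbance relative to untreated cells; mean of 3.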

Calf thymus DNA [1] = assay: Binding affinity to calf thymus DNA assessed as change in melting temperature; type: nucleic-acid assay; details: Bos taurus
How it was run: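 CT-DNA ([…] as printed) in 1 mL BPE buffer pH 7.1 (6 mM Na2HPO4, 2 mM NaH2PO4, 1 mM EDTA), alone or with drug at base pair/drug ratio 1. A260 recorded every min, 20–100 °C at 1 °C/min, Peltier-controlled. Tm taken as midpoint of hyperchromic double- to single-strand transition; ΔTm relative to DNA alone.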

Calf thymus DNA [2] = assay: Binding affinity to calf thymus DNA assessed as decrease in fluorescence intensity at 20 uM by fluorescence spectrophotometry; type: nucleic-acid assay; details: Bos taurus
How it was run: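 Fluorescent compound at […] in 1 mL BPE buffer pH 7.1, with or without […] CT-DNA, in a 10 mm quartz cuvette. Excitation at 268, 275 or 285 nm depending on compound; emission spectra scanned.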

Calf thymus DNA [3] = assay: Binding affinity to calf thymus DNA assessed as decrease in absorbance at 20 uM by UV-visible spectrophotometry; type: nucleic-acid assay; details: Bos taurus
How it was run: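 Compound at […], with or without CT-DNA at […], in 1 mL BPE buffer pH 7.1 in a 10 mm quartz cuvette. Spectra scanned 230–500 nm against a blank holding the same DNA concentration in the same buffer. Drug/DNA ratio 1; DMSO stocks diluted into buffer.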

[4] = molecular target: T1, DNA topoisomerase 1 (Homo sapiens) (UniProt P11387); assay: Inhibition of human recombinant topoisomerase 1-mediated relaxation of supercoiled pUC19 by agarose gel electrophoresis
T1 sequence (whole entry): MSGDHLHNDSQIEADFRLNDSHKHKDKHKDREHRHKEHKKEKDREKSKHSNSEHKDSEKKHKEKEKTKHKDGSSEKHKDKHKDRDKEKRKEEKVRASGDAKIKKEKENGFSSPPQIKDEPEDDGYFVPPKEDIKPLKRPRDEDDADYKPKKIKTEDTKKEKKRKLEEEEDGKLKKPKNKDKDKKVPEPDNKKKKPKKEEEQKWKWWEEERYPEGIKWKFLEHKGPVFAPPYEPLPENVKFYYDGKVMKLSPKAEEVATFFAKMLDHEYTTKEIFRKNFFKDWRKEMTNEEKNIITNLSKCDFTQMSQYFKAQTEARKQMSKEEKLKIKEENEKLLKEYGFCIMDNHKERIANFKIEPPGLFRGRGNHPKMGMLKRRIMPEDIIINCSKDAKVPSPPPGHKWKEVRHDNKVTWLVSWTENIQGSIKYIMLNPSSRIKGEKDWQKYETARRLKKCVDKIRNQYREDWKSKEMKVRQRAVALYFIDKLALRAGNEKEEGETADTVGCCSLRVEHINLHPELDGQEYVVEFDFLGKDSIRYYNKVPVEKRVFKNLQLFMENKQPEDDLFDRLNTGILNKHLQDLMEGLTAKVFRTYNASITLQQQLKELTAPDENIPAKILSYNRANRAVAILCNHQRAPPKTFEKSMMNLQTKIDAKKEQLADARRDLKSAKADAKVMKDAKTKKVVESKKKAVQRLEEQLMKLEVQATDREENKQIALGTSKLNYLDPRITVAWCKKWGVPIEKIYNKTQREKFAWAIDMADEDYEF

[5] = molecular target: T1, DNA topoisomerase 1 (Homo sapiens); assay: Inhibition of human recombinant topoisomerase 1-mediated relaxation of supercoiled pUC19 at 1 to 5 uM by agarose gel electrophoresis
[6] = molecular target: DNA topoisomerase 2-alpha (Homo sapiens) (UniProt P11388); assay: Inhibition of human recombinant topoisomerase 2-mediated relaxation of supercoiled […] by agarose gel electrophoresis
DNA topoisomerase 2-alpha (Homo sapiens), sequence (P11388 whole entry): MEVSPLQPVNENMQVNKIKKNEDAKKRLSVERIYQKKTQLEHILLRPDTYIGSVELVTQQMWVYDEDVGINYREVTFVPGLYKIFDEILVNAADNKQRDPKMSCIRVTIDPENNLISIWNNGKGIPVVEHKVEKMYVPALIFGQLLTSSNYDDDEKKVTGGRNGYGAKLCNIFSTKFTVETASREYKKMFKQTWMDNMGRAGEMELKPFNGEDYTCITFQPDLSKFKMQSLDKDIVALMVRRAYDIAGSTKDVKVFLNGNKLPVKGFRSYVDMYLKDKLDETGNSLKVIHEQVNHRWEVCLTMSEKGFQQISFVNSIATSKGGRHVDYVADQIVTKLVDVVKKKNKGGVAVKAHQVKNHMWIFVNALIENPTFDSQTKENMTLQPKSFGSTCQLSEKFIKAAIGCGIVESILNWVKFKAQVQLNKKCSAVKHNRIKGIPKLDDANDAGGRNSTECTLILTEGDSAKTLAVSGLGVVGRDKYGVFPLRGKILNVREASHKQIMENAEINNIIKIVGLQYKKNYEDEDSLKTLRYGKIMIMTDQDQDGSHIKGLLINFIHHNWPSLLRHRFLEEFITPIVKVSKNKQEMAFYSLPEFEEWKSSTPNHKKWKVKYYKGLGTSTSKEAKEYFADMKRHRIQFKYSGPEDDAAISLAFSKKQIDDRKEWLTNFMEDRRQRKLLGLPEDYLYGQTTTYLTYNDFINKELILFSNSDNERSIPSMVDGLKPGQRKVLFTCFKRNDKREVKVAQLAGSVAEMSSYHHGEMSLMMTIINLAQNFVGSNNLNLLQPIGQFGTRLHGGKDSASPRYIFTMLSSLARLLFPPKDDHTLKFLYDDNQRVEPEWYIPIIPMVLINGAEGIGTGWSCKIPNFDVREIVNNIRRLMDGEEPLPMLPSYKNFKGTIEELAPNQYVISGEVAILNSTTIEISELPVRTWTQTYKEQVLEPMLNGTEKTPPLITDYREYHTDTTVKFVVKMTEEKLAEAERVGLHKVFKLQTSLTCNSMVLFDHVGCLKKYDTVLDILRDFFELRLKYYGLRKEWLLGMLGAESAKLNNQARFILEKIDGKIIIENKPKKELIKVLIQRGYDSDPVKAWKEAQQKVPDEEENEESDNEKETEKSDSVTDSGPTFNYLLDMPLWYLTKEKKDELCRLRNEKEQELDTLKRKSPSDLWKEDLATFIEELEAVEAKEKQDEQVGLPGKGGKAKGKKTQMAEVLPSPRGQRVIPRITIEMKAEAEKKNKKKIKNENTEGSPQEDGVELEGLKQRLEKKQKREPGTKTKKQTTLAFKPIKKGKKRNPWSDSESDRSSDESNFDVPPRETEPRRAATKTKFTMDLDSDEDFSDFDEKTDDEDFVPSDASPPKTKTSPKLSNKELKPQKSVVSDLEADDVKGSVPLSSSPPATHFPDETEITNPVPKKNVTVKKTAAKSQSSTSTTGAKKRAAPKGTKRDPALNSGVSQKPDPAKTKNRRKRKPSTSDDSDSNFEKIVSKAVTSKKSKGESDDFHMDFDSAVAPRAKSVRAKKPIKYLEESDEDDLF
How it was run: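 Supercoiled pUC19 (350 ng) preincubated with compound at […], or etoposide at 20 or 50, before adding 10 units human topoisomerase II; 37 °C for 45 min in cleavage buffer. Stopped with SDS 0.25% plus proteinase K, 30 min at 50 °C. Run on 1% agarose containing ethidium bromide, 2 h at 120 V in TBE.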

Calf thymus DNA [7] = assay: Binding affinity to calf thymus DNA assessed as circular dichroism at 50 uM by J810 Jasco spectrophotometer; type: nucleic-acid assay; details: Bos taurus
How it was run: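 CT-DNA deproteinized with SDS and dialyzed against 1 mM sodium cacodylate pH 7.0. Drug at […], with or without […] base pairs CT-DNA, in 1 mL 1 mM sodium cacodylate pH 7.0. CD spectra recorded 500–230 nm at 0.1 nm resolution.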

Question: How did the IC50 (L1210) turn out when `CN(C)CCNc1ccc2c(ccc3c4cc5c(cc4cnc23)OCO5)n1` was run?
Answer: 320 nM

Question: What about the ΔTm (Calf thymus DNA [1]) of the same compound?
Answer: 4 °C

Question: And the Activity (Calf thymus DNA [2])?
Answer: Active

Question: What about the Activity (Calf thymus DNA [3]) of the same compound?
Answer: Active

Question: What about the Activity [4] of the same compound?
Answer: Active

Question: What about the Activity [5] of the same compound?
Answer: inactive

Question: And the Activity [6]?
Answer: Active

Question: `COc1cc2cnc3c4ccncc4ccc3c2cc1OC` was tested. Which IC50 (L1210) did it give?
Answer: 6600 nM

Question: How did the IC50 (L1210) turn out when `c1cnc2ccc3c4cc5c(cc4cnc3c2c1)OCO5` was run?
Answer: 8800 nM

Question: How did the IC50 (L1210) turn out when `COc1cc2cnc3c4ccnc(Cl)c4ccc3c2cc1OC` was run?
Answer: 4300 nM

Question: For `c1cc2c(ccc3c4cc5c(cc4cnc23)OCO5)cn1`, which IC50 (L1210) is on record?
Answer: 4400 nM

Question: `CN(C)CCCNc1ccc2c(ccc3c4cc5c(cc4cnc23)OCO5)n1` was tested. Which IC50 (L1210) did it give?
Answer: 510 nM

Question: And the Activity (Calf thymus DNA [2])?
Answer: Active

Question: And the Activity (Calf thymus DNA [3])?
Answer: Active

Question: What about the Activity (Calf thymus DNA [7]) of the same compound?
Answer: Active

Question: What about the Activity [6] of the same compound?
Answer: Active

Question: For `COc1cc2cnc3c4cccnc4ccc3c2cc1OC`, which IC50 (L1210) is on record?
Answer: 7100 nM

Question: What does the source list for `COc1cc2cnc3c4ccc(NCCCN(C)C)nc4ccc3c2cc1OC`?
Answer: IC50 (L1210): 2850 nM; ΔTm (Calf thymus DNA [1]): 0 °C; Activity (Calf thymus DNA [2]): Active; Activity (Calf thymus DNA [3]): Active; Activity [6]: Active

Question: Which results are given for `COc1cc2cnc3c4ccc(NCCN(C)C)nc4ccc3c2cc1OC`?
Answer: IC50 (L1210): 1730 nM; ΔTm (Calf thymus DNA [1]): 12 °C; Activity (Calf thymus DNA [2]): Active; Activity (Calf thymus DNA [3]): Active; Activity [4]: Active; inhibition [5]: inactive; Activity [6]: Active

Question: What does the source list for `CCN(CC)CCCNc1ccc2c(ccc3c4cc5c(cc4cnc23)OCO5)n1`?
Answer: IC50 (L1210): 830 nM; ΔTm (Calf thymus DNA [1]): 11 °C; Activity (Calf thymus DNA [2]): Active; Activity (Calf thymus DNA [3]): Active; Activity (Calf thymus DNA [7]): Active; Activity [6]: Active

Question: Which results are given for `CCN(CC)CCCNc1nccc2c1ccc1c3cc(OC)c(OC)cc3cnc21`?
Answer: IC50 (L1210): 3700 nM; Activity [6]: Active

Question: Which IC50 (L1210) does the source give for `COc1cc2cnc3c4ccnc(NCCCN(C)C)c4ccc3c2cc1OC` here?
Answer: 1800 nM

Question: What about the Activity (Calf thymus DNA [3]) of the same compound?
Answer: Active

Question: And the Activity [6]?
Answer: Active

Question: Which IC50 (L1210) does the source give for `COc1cc2c(ccc3c4cc(OC)c(OC)cc4c[n+](C)c23)cc1O` [FAGARONINE] here?
Answer: 6600 nM

Question: Which results are given for `CCN(CC)CCCNc1ccc2c(ccc3c4cc(OC)c(OC)cc4cnc23)n1`?
Answer: IC50 (L1210): 1260 nM; Activity (Calf thymus DNA [2]): Active; Activity (Calf thymus DNA [3]): Active; Activity [6]: Active

Question: With `CCN(CC)CCNc1nccc2c1ccc1c3cc(OC)c(OC)cc3cnc21` as the compound, how does the IC50 (L1210) read?
Answer: 1770 nM

Question: What about the ΔTm (Calf thymus DNA [1]) of the same compound?
Answer: 9 °C

Question: What about the Activity (Calf thymus DNA [3]) of the same compound?
Answer: Active

Question: What about the Activity [6] of the same compound?
Answer: Active

Question: How did the IC50 (L1210) turn out when `CN(C)CCCNc1nccc2c1ccc1c3cc4c(cc3cnc21)OCO4` was run?
Answer: 290 nM

Question: And the ΔTm (Calf thymus DNA [1])?
Answer: 14 °C

Question: And the Activity (Calf thymus DNA [3])?
Answer: Active

Question: What about the Activity [4] of the same compound?
Answer: Active

Question: And the Activity (Calf thymus DNA [7])?
Answer: Active

Question: And the Activity [5]?
Answer: inactive

Question: What about the Activity [6] of the same compound?
Answer: Active

Question: With `CCN(CC)CCNc1ccc2c(ccc3c4cc5c(cc4cnc23)OCO5)n1` as the compound, how does the IC50 (L1210) read?
Answer: 1740 nM

Question: And the ΔTm (Calf thymus DNA [1])?
Answer: 5 °C

Question: What about the Activity (Calf thymus DNA [2]) of the same compound?
Answer: Active

Question: And the Activity (Calf thymus DNA [3])?
Answer: Active

Question: What about the Activity [4] of the same compound?
Answer: Active

Question: And the Activity [5]?
Answer: inactive

Question: And the Activity [6]?
Answer: Active

Question: What does the source list for `COc1cc2cnc3c4ccnc(NCCN(C)C)c4ccc3c2cc1OC`?
Answer: IC50 (L1210): 3510 nM; ΔTm (Calf thymus DNA [1]): 9 °C; Activity (Calf thymus DNA [3]): Active; Activity [6]: Active

Question: With `CN(C)CCNc1nccc2c1ccc1c3cc4c(cc3cnc21)OCO4` as the compound, how does the ΔTm (Calf thymus DNA [1]) read?
Answer: 7 °C

Question: What about the Activity (Calf thymus DNA [3]) of the same compound?
Answer: Active

Question: And the Activity [4]?
Answer: Active

Question: And the Activity [5]?
Answer: inactive

Question: What about the Activity [6] of the same compound?
Answer: Active

Question: Which results are given for `CCN(CC)CCNc1ccc2c(ccc3c4cc(OC)c(OC)cc4cnc23)n1`?
Answer: IC50 (L1210): 960 nM; ΔTm (Calf thymus DNA [1]): 5 °C; Activity (Calf thymus DNA [2]): Active; Activity (Calf thymus DNA [3]): Active; Activity [6]: Active
